# High-throughput results deposited in PubChem BioAssay by several laboratories.
# CASP6 VEID inh = inhibitors of human caspase-6; P55212; purified caspase-6, Z-VEID-R110 cleavage fluorescence; inhibition, % at 12.5 µM; 350,000 tested, 0.53% active;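 active = mean inhibition across replicates at least about 35%, with every replicate also reaching that limit, limit read from the data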;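 note: 0% = median of neutral control wells and 100% = no fluorescence left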
# Target sequence (P55212 24-179 limits assumed): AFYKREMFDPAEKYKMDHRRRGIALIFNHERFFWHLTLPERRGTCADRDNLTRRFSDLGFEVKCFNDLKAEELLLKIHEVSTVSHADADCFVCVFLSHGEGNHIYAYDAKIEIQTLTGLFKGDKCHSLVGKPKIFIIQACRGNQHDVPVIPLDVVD
# Target sequence (P55212 194-293 limits assumed): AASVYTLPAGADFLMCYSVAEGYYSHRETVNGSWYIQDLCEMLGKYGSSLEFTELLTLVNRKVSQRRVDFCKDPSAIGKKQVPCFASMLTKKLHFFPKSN
# NSD2 HMT inh = inhibitors of human histone methyltransferase NSD2. O96028. NSD2 peptide methylation, AlphaScreen, 120 min. inhibition, % at 12.5 µM. 310,000 tested, 0.54% active. AID 743445; in the data active = inhibition above about 50%
# SIRT5 inh = inhibitors of human sirtuin-5 desuccinylase. inhibition, % at 15 µM. Purified SirT5, succinyl-peptide AMC, trypsin-coupled fluorescence. AID 652115. 330,000 tested, 1.1% active; in the data active = inhibition above about 15%
# Target sequence (Q9NXA8 whole entry, looked up): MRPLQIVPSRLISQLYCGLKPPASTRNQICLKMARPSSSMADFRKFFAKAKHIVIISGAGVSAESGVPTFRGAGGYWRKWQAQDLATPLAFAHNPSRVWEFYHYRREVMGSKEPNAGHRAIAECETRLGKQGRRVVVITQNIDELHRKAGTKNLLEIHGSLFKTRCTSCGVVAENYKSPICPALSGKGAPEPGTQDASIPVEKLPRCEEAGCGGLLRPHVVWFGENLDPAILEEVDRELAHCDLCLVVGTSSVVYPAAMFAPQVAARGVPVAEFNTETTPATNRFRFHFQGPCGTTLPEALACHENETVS
# UCH37 inh = inhibitors of human deubiquitinating enzyme UCH37; Q9Y5K5; purified proteasome/UCH37, Ub-AMC cleavage fluorescence; inhibition, % (concentration not given with the values); 330,000 tested, 0.33% active; AID 588478;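 active = mean inhibition over replicate wells above about 20%, limit read from the data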;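 note: 0% = compound-free wells with enzyme and 100% = wells lacking proteasome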
#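 Material: Human UCH37 enzyme supplied as purified proteasome complex | Schedule: 30 min compound-proteasome preincubation then 25 min substrate reaction, room temperature | Detection: AMC fluorescence from Ub-AMC cleavage, excitation 355 nm, emission 460 nm | Benchmarks: Wells without proteasome as full block, compound-free enzyme plus substrate as uninhibited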
# FGF22 binding = shifts melting point of recombinant human FGF22 | recombinant FGF22 thermal shift, SYPRO orange fluorescence; percent of sucrose octasulfate shift, DMSO zero | activity (Tm shift, normalised), % at 9.99 µM | 340,000 tested, 1.5% active | AID 651658;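 active = mean Tm shift, scaled 0 neutral to 100 positive control, at about 1.3% or above, every replicate too, limit read from the data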
# Numbers without * were called inactive; x = no result given. Most compounds without a hit are left out; they make up all but 2.6% or so of the library.
SMILES,CASP6 VEID inh,NSD2 HMT inh,SIRT5 inh,UCH37 inh,FGF22 binding
Fc1ccc(Cl)cc1C=Nn1cnnc1SCc1ccccc1,x,x,x,1,x
CC(OC(=O)c1ccc([N+](=O)[O-])s1)C(=O)NC1CCCCC1C (configuration not stated),-4,2,-4,23*,0
C[C@H]1CN([C@@H](C)CO)C(=O)Cc2cc(NC(=O)Nc3ccc4c(c3)OCO4)ccc2O[C@H]1CN(C)C(=O)Nc1ccc(C(F)(F)F)cc1,-2,x,5,x,0
O=C(COc1ccc2c(c1)OCO2)Nc1ccc(Cl)cn1,0,-3,26*,5,0
COc1ccccc1NC(=O)N[C@H]1C=C[C@H](CC(=O)N2CCC(Cc3ccccc3)CC2)O[C@H]1CO,0,x,1,x,0
C[C@H]1CN([C@@H](C)CO)C(=O)Cc2cc(NS(=O)(=O)c3ccc(Cl)cc3)ccc2O[C@H]1CN(C)CC1CC1,0,x,-1,x,0
COc1ccc(CC(C)=NNC(=O)c2ccc(Cl)cc2)cc1,x,x,x,-4,x
O=C(Nc1nnc(SCC(=O)N2CCCC2)s1)C1CC(=O)N(c2ccccc2)C1 (configuration not stated),-5,1,0,3,0
CCc1n[nH]c(=S)n1N=Cc1cccc2ccccc12,x,x,x,3,x
COc1ccc(C=NNC(=O)c2ccn[nH]2)cc1COc1ccc([N+](=O)[O-])c(C)c1,x,x,x,8,x
O=C(Nc1nccs1)c1cc2cc(Cl)ccc2oc1=O,-1,-1,21*,2,0
COc1ccc(Cl)cc1S(=O)(=O)n1cnc2ccccc21,x,-1,x,0,x
Cc1ccc(S(=O)(=O)N2CC[C@@H]3[C@H](CO)Nc4ccc(-c5ccc(C#N)cc5)cc4[C@@H]32)cc1,x,x,x,x,0
CN(C)Cc1cn(CC[C@H]2CC[C@H](NS(=O)(=O)c3ccccc3)[C@H](CO)O2)nn1,3,x,33*,x,0
CCOc1ccc(N2CC(C(=O)NCc3ccccc3)CC2=O)cc1 (configuration not stated),1,0,-7,5,0
CC(C)CCNC(=O)c1onc(CSc2ccc(F)c(F)c2)c1C(=O)NCCC(C)C,1,x,x,2,0
C[C@H]1COc2cc(NCCO)ccc2S(=O)(=O)N1,1,x,19*,x,0
O=C(N/N=C/c1ccsc1)C1CC1,1,-3,-3,x,43*
Cc1ccc(C(=O)NN=Cc2ccc3c(c2)OCO3)cn1,x,x,x,8,x
O=C(CCOc1ccccc1)Nc1ccnn1C1CCN(Cc2ccc(CO)o2)CC1,-14,-2,-4,0,2.5*
CC(C)NC(=O)Nc1cccc2c1O[C@H](CN(C)Cc1ccc(C(=O)Nc3ccccc3N)cc1)[C@H](C)CN([C@@H](C)CO)C2=O,1,x,-10,x,0
O=C(CCNC(=O)c1ccccc1)NN=Cc1ccc([N+](=O)[O-])cc1,x,x,x,4,x
Cc1ccccc1OCc1n(CC(=O)OC2CC(C)CCC2C(C)C)c2ccccc2[n+]1C (configuration not stated),2,29,-2,5,43*
Cc1ccc(SCc2nc(N)nc(Nc3ccccc3C)n2)c(C)c1,-5,2,2,x,43*
O=C(NCc1ccncc1)c1ccc(OCc2ccccc2)cc1,36*,-1,x,x,0
SMILES,CASP6 VEID inh,NSD2 HMT inh,SIRT5 inh,UCH37 inh,FGF22 binding
COc1ccc(N=C2NN=C(c3c(C)[nH]c4ccccc34)CS2)cc1,-3,16,-3,3,43*
COC(=O)C[C@@H]1C[C@@H]2c3cc(NS(=O)(=O)c4cccc(OC)c4)ccc3O[C@@H]2[C@H](CO)O1,1,x,-18,x,0
O=C(CCc1ccccc1)NNC(=O)Nc1ccccc1,28,-4,-1,5,43*
Cc1c(C(=O)OCC(=O)N2CC(C)CC(C)C2)oc2ccccc12 (configuration not stated),3,x,-7,4,46*
C[C@@H]1CN([C@H](C)CO)C(=O)c2cc(NC(=O)NC3CCCCC3)ccc2O[C@@H](C)CCCCO[C@H]1CN(C)S(=O)(=O)c1ccc(Cl)cc1,-1,x,15*,x,x
COc1cccc(-c2c(C(=O)NN=Cc3ccoc3)nnn2-c2nonc2N)c1,x,x,x,4,x
O=C(NCC[C@H]1CC[C@@H](NS(=O)(=O)c2cccc(F)c2)[C@@H](CO)O1)Nc1cc(F)ccc1F,0,x,4,x,0
Cc1ccc(S(=O)(=O)N2CCN(C(=O)c3ccco3)CC2)cc1,3,3,7,5,0
O=C(Cc1c(Sc2ccccc2)c2ccccc2n1Cc1ccccc1)NCCO,3,3,-1,0,43*
CCCCC[C@H](C)N1C[C@H](COCc2ccccc2)Oc2cc(N3CCC[C@@H]3CO)ccc2S1(=O)=O,-3,x,0,x,0
COc1ccc(-c2cc3c(nn2)-c2ccccc2C3=O)cc1,3,-5,0,2,43*
COc1ccc(NC(=O)c2[nH]c(C)c(C(C)=O)c2C)cc1Cl,x,-1,x,4,x
Cc1cc(OC(=O)c2ccc(S(=O)(=O)N3CCCC3)cc2)c([N+](=O)[O-])c(=O)[nH]1,2,-1,0,5,43*
COc1cccc(C2c3c(C)nn(-c4ccc([N+](=O)[O-])cc4)c3N=C3C(=O)Nc4ccccc4N32)c1 (configuration not stated),-2,-6,3,6,43*
CS(=O)(=O)N1CCN(c2ccccc2[N+](=O)[O-])CC1,2,-3,1,3,43*
CC(C)(C)OC(=O)N(CCc1ccccc1)Cc1ccc(OCc2cccc(NC(=O)C3CC3)c2)cc1,-3,x,18*,x,0
CN1CCN(C(=O)C[C@H]2C[C@@H]3c4cc(NS(C)(=O)=O)ccc4O[C@@H]3[C@@H](CO)O2)CC1,-18,x,2,x,0
COc1cccc(C(=O)NCC(=O)NNc2ncnc(N)c2[N+](=O)[O-])c1,-6,-9,0,6,43*
C[C@H]1CN([C@@H](C)CO)C(=O)c2cc(NS(=O)(=O)c3ccc(Cl)cc3)ccc2O[C@@H]1CN(C)C(=O)Nc1ccccc1,3,x,x,x,0
Cc1ccc(SCC(=O)N2N=CCC2c2ccccc2)cc1 (configuration not stated),-2,34,-1,3,44*
Cc1nn(CC(=O)NC2CC2)c(C)c1S(=O)(=O)N(C)C,-3,x,x,x,43*
O=C(CN1CCC(C(=O)c2ccc3c(c2)OCCO3)CC1)NCc1ccc(F)cc1,3,11,3,2,0
CCCNC(=O)Nc1ccc2c(c1)OC[C@@H](C)N(CC1CCCC1)C[C@H](C)[C@@H](OC)CN(C)C2=O,1,x,6,x,x
